The results in this text go back to ChEMBL document CHEMBL5030505, “Assessment of NR4A Ligands That Directly Bind and Modulate the Orphan Nuclear Receptor Nurr1” (J Med Chem, 2020).

Active and inactive are the calls of the source. The rule behind the calls is not given here.

Format in all cases: cell-based
The target in data set [1] is Nuclear receptor subfamily 4 group A member 2 (Homo sapiens) (UniProt P43354). The data set is described as follows: Modulation of full length human Nurr1 expressed in HEK293T cells co-transfected with RXRalpha and luciferase reporter plasmid harboring NBRE response element assessed as decrease in luciferase activity at 1.56 to 6.25 uM incubated for 18 by luciferase reporter gene assay. The conditions noted are these: filed as modulator, dose 1.56-6.25 µM, time 18.0 hrs.

The next data set concerns PC-12. The data set is described as follows: Modulation of Gal4-fused VP16 expressed in PC12 cells co-transfected with UAS repoter gene assessed as decrease in luciferase activity at 1.56 to 6.25 uM incubated for 18 hrs by luciferase reporter gene assay. The conditions noted are these: Human alphaherpesvirus 2, filed as modulator, dose 1.56-6.25 µM. An outline of the steps: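 Constitutive control: cells transfected (Lipofectamine 2000) with Gal4-VP16 expression plasmid (2 μg) plus 5xUAS-luciferase reporter (2 μg), 18 h; replated 10,000 cells/well, 4 h; ligand or vehicle in quadruplicate for 18 h; luciferase read by Britelite Plus; signal as fold change over vehicle-treated cells. Mean ± s.e.m. (n=4); one-way ANOVA versus vehicle.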
(In general: Reporter assays use an easily measured gene product as a stand-in for the process of interest.)

Data set [2] concerns the target Nuclear receptor subfamily 4 group A member 2 (Homo sapiens) (UniProt P43354). The data set is described as follows: Modulation of full length human Nurr1 expressed in HEK293T cells co-transfected with luciferase reporter plasmid harboring NurRE response element assessed as increase in luciferase activity at 1.56 to 6.25 uM incubated for 18 by luciferase reporter gene assay. The note with it: filed as modulator, dose 1.56-6.25 µM, time 18.0 hrs. Summed up: (§1)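 Cells transfected (Lipofectamine 2000, 18 h) with full-length Nurr1 expression plasmid (2 μg) and 3xNBRE- or 3xNurRE-luciferase reporter (6 μg), no internal control normalisation; replated 10,000 cells/well, 4 h; ligand or vehicle in quadruplicate for 18 h; Britelite Plus luminescence as fold change over vehicle. Mean ± s.e.m. (n=4); one-way ANOVA versus vehicle.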

For data set [3] the target is unchanged. The data set can be described thus: Modulation of full length human Nurr1 expressed in HEK293T cells co-transfected with luciferase reporter plasmid harboring NBRE response element assessed as decrease in luciferase activity at 1.56 to 6.25 uM incubated for 18 by luciferase reporter gene assay. The conditions noted are these: filed as modulator, dose 1.56-6.25 µM, time 18.0 hrs. An outline of the steps:
as §1

Another data set concerns SK-N-BE(2). The data set can be described thus: Cytotoxicity against human SKNBE2 cells assessed as reduction in cell viability at 5 to 100 uM incubated for 18 hrs by Cell titer-glo assay. The conditions noted are these: dose 5-100 µM. An outline of the steps: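 Cells seeded at 1.5 million per 10-cm dish. Next day they were replated at 10,000 cells/well and rested 4 h. Ligand or vehicle (water, ethanol or DMSO, by ligand) was added in dose-response format in quadruplicate. After 18 h, viability was read by CellTiter-Glo luminescence. Data are mean ± s.e.m., generally representative of 2 independent experiments. One-way ANOVA versus vehicle.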

Nuclear receptor subfamily 4 group A member 2 (Homo sapiens), sequence (P43354 whole entry): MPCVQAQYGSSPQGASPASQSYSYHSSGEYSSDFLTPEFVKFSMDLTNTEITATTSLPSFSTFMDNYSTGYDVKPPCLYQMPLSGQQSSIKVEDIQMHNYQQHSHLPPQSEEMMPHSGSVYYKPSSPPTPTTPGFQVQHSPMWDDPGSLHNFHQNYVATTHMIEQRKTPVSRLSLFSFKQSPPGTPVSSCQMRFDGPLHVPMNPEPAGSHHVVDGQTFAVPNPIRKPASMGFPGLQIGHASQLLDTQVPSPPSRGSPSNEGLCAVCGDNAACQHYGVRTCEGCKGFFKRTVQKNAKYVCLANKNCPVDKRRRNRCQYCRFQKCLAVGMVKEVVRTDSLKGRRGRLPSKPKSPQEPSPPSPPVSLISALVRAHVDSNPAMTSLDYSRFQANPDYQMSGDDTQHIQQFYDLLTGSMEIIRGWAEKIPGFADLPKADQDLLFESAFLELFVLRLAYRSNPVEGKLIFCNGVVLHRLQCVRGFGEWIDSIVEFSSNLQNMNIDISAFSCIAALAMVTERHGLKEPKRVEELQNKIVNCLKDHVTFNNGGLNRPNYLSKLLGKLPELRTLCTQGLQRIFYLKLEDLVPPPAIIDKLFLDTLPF

For `CC1=C(O)C(=O)C=C2C1=CC=C1[C@@]2(C)CC[C@@]2(C)[C@@H]3C[C@](C)(C(=O)O)CC[C@]3(C)CC[C@]12C` [CELASTROL], the result (in data set [1]; in the data set on PC-12; in data set [2]; in data set [3]) was Active.

Consider `CCCCCCCC(=O)c1c(O)cc(O)cc1CC(=O)OCC` [CYTOSPORONE B], for which, in the data set with SK-N-BE(2), the Activity result was “Toxic”.
